High-throughput results: PubChem, several laboratories
The list is not random: actives were taken first. Their share in the collection is about 2.6%.
SENP6 block = SENP6 protease inhibition | Q9GZR1 | Recombinant SENP6 catalytic domain, aminoluciferin luminescence | inhibition, % at 10 µM | hit rate 1.8% among 330,000 | AID 2599;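 active = inhibition above about 50% at the single tested dose, limit read from the data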;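 note: plate controls were DMSO wells with enzyme for no effect and DMSO wells lacking enzyme for full effect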
SENP8 block-1 = inhibitors of human SENP8 protease; inhibition, % at 10 µM; AID 2540; hit rate 1.2% among 330,000; Q96LD8; purified SENP8, Z-RLRGG-aminoluciferin cleavage, luminescence; in the data active = inhibition above about 50%
SENP7 inh = inhibitors of human SENP7 protease; inhibition, % at 5 µM; recombinant SENP7, Z-RLRGG-aminoluciferin luminescence, 40 min; hit rate 1.5% among 330,000; Q9BQF6;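 active = inhibition above about 50% at the single test dose, limit read from the data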;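 note: plate controls were DMSO with enzyme for no effect and no enzyme buffer wells for full effect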
Target sequence (Q9BQF6 706-1050 limits assumed): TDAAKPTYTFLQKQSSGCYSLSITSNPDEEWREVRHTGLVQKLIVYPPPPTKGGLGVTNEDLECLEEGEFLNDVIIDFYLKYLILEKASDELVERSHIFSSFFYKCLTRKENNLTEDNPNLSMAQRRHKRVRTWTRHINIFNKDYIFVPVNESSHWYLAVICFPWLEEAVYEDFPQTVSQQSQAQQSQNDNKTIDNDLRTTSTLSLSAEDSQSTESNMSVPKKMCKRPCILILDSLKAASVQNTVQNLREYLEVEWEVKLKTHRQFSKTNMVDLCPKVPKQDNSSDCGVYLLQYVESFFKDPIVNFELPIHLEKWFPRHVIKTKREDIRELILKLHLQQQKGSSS
Platelet DG rel = modulates dense granule release in human platelets; human platelet-rich plasma, SFLLRN dense granule ATP release, luminescence; inhibition, %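 (compounds screened at 7.5 µM in platelet-rich plasma)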; hit rate 0.22% among 300,000; AID 1663;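 active = mean replicate score, as percent of positive control, at or above 50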
SENP1 FRET inh = blocks the human SENP1 SUMO protease catalytic domain; Q9P0U3; recombinant SENP1 catalytic domain, CyPet-SUMO1-YPet FRET cleavage; hit rate 0.21% among 360,000; AID 624204; inhibition, % at 10 µM;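 active = inhibition at least 30% at 10 µM, raw YFP signal under a set limit, fluorescence ratio 0.5 to 1.5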;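 note: 0% = enzyme with DMSO and 100% = no enzyme wells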
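material = recombinant human SENP1 catalytic domain, His6-tagged | quantity = 20 pM enzyme | reagent = 25 nM SUMO1 FRET substrate | compound dosing = 10 µM single point, 0.5% DMSO | timing = 50 min enzyme reaction, room temperature, light-protected | detection = FRET, CFP and YFP emission | control set = no-enzyme low, enzyme-DMSO high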
SENP8 block-2 = blocks human SENP8 cleavage of Nedd8 substrate; Q96LD8; recombinant SENP8, Nedd8 substrate fluorescence; inhibition, % at 20 µM; hit rate 0.64% among 360,000; AID 602440; in the data active = inhibition mostly above about 40%, no sharp cut-off; inactive = mostly below about 27%
SENP8 confirm = confirmation of human SENP8 protease inhibitors | shares compounds with SENP7 inh | Recombinant SENP8, Z-RLRGG-aminoluciferin luminescence, 60 min | inhibition, % at 12.5 µM | hit rate 40% among 6,200 | AID 488912;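 active = mean inhibition across replicates above about 50%, limit read from the data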
SENP6 confirm = confirmation of human SENP6 protease inhibitors | inhibition, % at 12.5 µM | hit rate 58% among 6,200 | recombinant SENP6, Z-RLRGG-aminoluciferin luminescence | AID 488915 | shares compounds with SENP7 inh
SENP7 conf = confirmation of human SENP7 protease inhibitors; shares compounds with SENP7 inh; recombinant SENP7, Z-RLRGG-aminoluciferin luminescence, 40 min; hit rate 69% among 6,200; inhibition, % at 12.5 µM; AID 488917
Casp3 select = inhibits human caspase-3 in SENP selectivity test. shares compounds with SENP7 inh. purified caspase-3, Z-DEVD-aminoluciferin luminescence, 60 min. inhibition, % at 12.5 µM. hit rate 60% among 6,200. AID 488918;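 active = mean inhibition above about 50%, limit read from the data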;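 note: plate controls were enzyme with DMSO for no effect and wells without caspase-3 for full effect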
Target sequence (P42574 28-227 limits assumed): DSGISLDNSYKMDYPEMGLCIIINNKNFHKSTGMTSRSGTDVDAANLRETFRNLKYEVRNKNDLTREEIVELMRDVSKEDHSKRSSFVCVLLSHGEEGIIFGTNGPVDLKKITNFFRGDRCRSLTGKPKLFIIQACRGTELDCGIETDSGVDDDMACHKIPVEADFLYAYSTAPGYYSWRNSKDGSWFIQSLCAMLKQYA
SENP luc ctr = counter-screen for SENP inhibitors: luminescence interference. inhibition, % at 12.5 µM. AID 488919. hit rate 39% among 6,200. Pre-incubated SENP8/Z-RLRGG-aminoluciferin, luciferase luminescence interference. shares compounds with SENP7 inh;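 active = mean inhibition above about 50% when retested at one dose, limit read from the data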;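 note: plate controls were DMSO wells with completed reaction for no effect and substrate without enzyme for full effect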
* marks the source's active call; other numbers are inactive results; i = inactive; nt = no result given.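 Rule for the calls, unless noted: active = mean inhibition above about 50% in the one-dose retest (limit read from the data); inactive = the rest.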

SMILES | SENP6 block | SENP8 block-1 | SENP7 inh | Platelet DG rel | SENP1 FRET inh | SENP8 block-2 | SENP8 confirm | SENP6 confirm | SENP7 conf | Casp3 select | SENP luc ctr
O=C1c2ccccc2C(=O)C1(CO)c1ccccc1 | 56* | 31 | 15 | 1 | 1 | 18 | 38 | 50* | 82* | 77* | 48
CS(=O)(=O)N(CC(=O)N1CCc2ccccc2C1)Cc1ccc(F)cc1 | -16 | -2 | 2 | -1 | -1 | 6 | nt | nt | nt | nt | nt
CCN1CCN(C(=O)CSc2cc(=O)n(C)c3ccccc23)CC1 | -15 | -1 | 90* | 5 | -1 | -13 | 8 | 5 | 4 | 0 | 1
CCc1noc(C)c1C(=O)Nc1nc2ccc(F)cc2s1 | 81* | 64* | 66* | 4 | -7 | -34 | 76* | 76* | 94* | 75* | 71*
Cc1ccc(C(=O)NCC(=O)Nc2ccccc2C)o1 | nt | nt | nt | nt | 0 | 9 | nt | nt | nt | nt | nt
NNc1nc2c(-c3ccc(F)cc3)nnn2c2ccccc12 | 97* | 92* | 92* | 24 | -31 | -440 | 22 | 81* | 71* | 78* | 31
Cc1cc(C(=O)Nc2sc3c(c2C#N)CCCCC3)cs1 | 57* | 31 | 77* | -14 | -24 | -20 | 16 | 38 | 40 | 23 | 16
COc1ccccc1N1C(=O)N(C(C)=O)C2C1Nc1ccccc1N2C (stereo not drawn) | 70* | 46 | -5 | -3 | -30 | -23 | 1 | 2 | 1 | 3 | -4
c1cc2nnnn2nc1N1CCCCC1 | 1 | 5 | 58* | 11 | 2 | 5 | 8 | 6 | -3 | -6 | -8
COc1ccc(NC(=O)Nc2ccccc2SC)cc1 | 96* | 92* | 98* | 26 | -1 | 20 | 95* | 96* | 101* | 96* | 16
O=C(Cc1cccs1)NCCc1ccc(Cl)cc1 | -4 | -5 | 0 | 3 | -1 | 7 | nt | nt | nt | nt | nt
c1coc(-c2nnc(-c3ccc4c(c3)OCO4)o2)c1 | 41 | 28 | 48 | 1 | nt | nt | nt | nt | nt | nt | nt
COc1ccc(NC(=O)C2CC(=O)N(CCc3ccc(Cl)cc3)C2)cc1 (stereo not drawn) | 3 | -5 | 5 | -22 | 0 | 6 | nt | nt | nt | nt | nt
COc1cc(/C=C(/C#N)c2nc3ccccc3c(=O)[nH]2)ccc1O | 94* | 84* | 87* | 6 | -28 | -16 | 13 | 22 | 24 | 62* | 11
Cc1ccccc1C1=NC(c2ccc(F)cc2F)ON1 (stereo not drawn) | 66* | 35 | 34 | 5 | 1 | 20 | -14 | 5 | 40 | 14 | 5
CSc1ncccc1C(=O)OCC(=O)c1cc(C)n(CC2CCCO2)c1C (stereo not drawn) | 88* | 83* | 78* | 4 | 0 | 16 | 92* | 92* | 99* | 93* | 32
O=C(Nc1cccs1)Nc1ccc(Br)cc1F | 64* | 11 | 13 | -3 | 0 | 4 | 22 | 22 | 61* | 23 | 22
O=C(c1ccc(C(F)(F)F)cc1)N(CCCn1ccnc1)C(c1ccccn1)c1nc2ccccc2[nH]1 (stereo not drawn) | nt | nt | nt | nt | -8 | -25 | nt | nt | nt | nt | nt
C[C@@H]1C=C(C(=O)NC2CC2)O[C@H](OCc2ccc(CO)cc2)C1 | 0 | -15 | -12 | 2 | 1 | 7 | nt | nt | nt | nt | nt
COc1ccccc1NC(=O)COC(=O)c1ccc([N+](=O)[O-])s1 | 91* | 72* | 51* | -10 | 6 | 22 | 75* | 85* | 37 | 5 | -14
O=C(/C=C\Nc1ccc2c(c1)OCO2)c1ccccn1 | 97* | 96* | 100* | 58* | -31 | -299 | 81* | 97* | 99* | 92* | 26
COc1ccccc1N1C(=O)c2ccccc2NC1c1ccncc1 (stereo not drawn) | 15 | -8 | -3 | 5 | -2 | -457 | nt | nt | nt | nt | nt
O=C(CSc1c2c(nc3ccc(Cl)cc13)CCCC2)NCCCN1CCOCC1 | 13 | 0 | 0 | 7 | 2 | 15 | nt | nt | nt | nt | nt
COc1ccccc1Nc1nc(-c2cccnc2)cs1 | 67* | 50* | 53* | 0 | 0 | 16 | -26 | 39 | 78* | 42 | 60*
Cc1cc(C)c(OCC(=O)OCC(=O)NC2CCC(C)CC2)c(C)c1 (stereo not drawn) | 6 | -10 | 2 | -3 | 1 | 10 | nt | nt | nt | nt | nt
SMILES | SENP6 block | SENP8 block-1 | SENP7 inh | Platelet DG rel | SENP1 FRET inh | SENP8 block-2 | SENP8 confirm | SENP6 confirm | SENP7 conf | Casp3 select | SENP luc ctr
Cc1cccc(NC(=O)c2cccc(OC(=S)N3CCOCC3)c2)c1 | 37 | 22 | 28 | 4 | 1 | 9 | nt | nt | nt | nt | nt
O=[N+]([O-])c1ccc(O)c(/C=N/n2c(CO)nc3ccccc32)c1 | -2 | -7 | 11 | 11 | -15 | 20 | nt | nt | nt | nt | nt
CC(C)CN1C(=O)c2ccc(C(=O)Nc3ccccc3C(=O)O)cc2C1=O | 87* | 82* | 43 | 6 | 3 | 22 | 88* | 88* | 98* | 88* | 89*
COc1cccc(NC(=O)c2ccc3c(c2)CCCC3)c1 | 98* | 96* | 100* | 27 | -3 | 4 | 98* | 99* | 102* | 97* | 94*
CCOC(=O)CN1C(=O)N[C@@H](c2cccc(C(F)(F)F)c2)C(C(=O)OC)=C1C | -2 | -2 | 4 | 8 | 4 | 23 | nt | nt | nt | nt | nt
O=C(c1ccc(F)cc1)c1cc2ccc(O)cc2oc1=O | 97* | 97* | 99* | 73* | -26 | -154 | 99* | 100* | 103* | 98* | 98*
COc1ccc(-n2nnc3c(=O)n(CC(=O)Nc4ccc5c(c4)OCCO5)cnc32)cc1OC | -7 | 3 | -10 | 4 | -2 | -74 | nt | nt | nt | nt | nt
N/C(=N\OC(=O)c1ccc(Br)cc1)c1cccc([N+](=O)[O-])c1 | 22 | -19 | 16 | 1 | 8 | 8 | nt | nt | nt | nt | nt
COc1ccccc1NC(=O)NC1CC(=O)N(c2ccc3c(c2)OCCO3)C1 (stereo not drawn) | -20 | -3 | -1 | -6 | 1 | 4 | nt | nt | nt | nt | nt
CC1CC(C)CN(C(=O)C2CCC(CNc3c(N4CCCCC4)c(=O)c3=O)CC2)C1 (stereo not drawn) | -10 | 0 | 9 | 10 | 2 | 13 | nt | nt | nt | nt | nt
